In brackets after ≈: the same amount, converted by molar mass.
System: Proteus vulgaris
Test: Antibacterial activity against 10^5 CFU/mL Proteus vulgaris MTCC 1771 after 24 hrs by agar streak dilution method
Assay type: functional
Settings: MTCC 1771, 24 h
Method in brief: (§1)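 Agar streak dilution. Stock 100 µg/mL in DMSO; graded amounts were mixed into molten nutrient agar and poured at 4–5 mm depth. Plates carried serial dilutions over […]. About 10⁵ CFU/mL of each bacterium was applied, and plates were incubated at 37 ± 1 °C for 24 h. MIC was read from the dilution series.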

Q: With `CC(C)N1CCN(c2nc(Nc3ccc(C#N)c(C(F)(F)F)c3)nc(Oc3ccnc4ccccc34)n2)CC1` as the molecule, how does the MIC read?
A: The MIC was 100 µg/mL (≈ 187 µM).

System: Candida albicans
Test: Antifungal activity against 10^5 CFU/mL Candida albicans MTCC 183 after 48 hrs by disc diffusion technique
Assay type: functional
Settings: not given

Q: For `CC(C)N1CCN(c2nc(Nc3ccc(C#N)c(C(F)(F)F)c3)nc(Oc3ccnc4ccccc34)n2)CC1`, which “inhibition zone (IZ)” value is on record?
A: The value was 18 mm.

System: Escherichia coli
Test: Antibacterial activity against 10^5 CFU/mL Escherichia coli MTCC 739 after 24 hrs by agar streak dilution method
Assay type: functional
Settings: MTCC 739, 24 h
Method in brief: as §1

Q: How did the MIC turn out when `CC(C)N1CCN(c2nc(Nc3ccc(C#N)c(C(F)(F)F)c3)nc(Oc3ccnc4ccccc34)n2)CC1` was run?
A: Its MIC is 50 µg/mL (≈ 93.5 µM).

System: Pseudomonas aeruginosa
Test: Antibacterial activity against 10^5 CFU/mL Pseudomonas aeruginosa MTCC 741 after 24 hrs by agar streak dilution method
Assay type: functional
Settings: MTCC 741, 24 h
Method in brief: as §1

Q: How did the MIC turn out when `CC(C)N1CCN(c2nc(Nc3ccc(C#N)c(C(F)(F)F)c3)nc(Oc3ccnc4ccccc34)n2)CC1` was run?
A: The MIC was 25 µg/mL (≈ 46.8 µM).

System: Bacillus cereus
Test: Antibacterial activity against 10^5 CFU/mL Bacillus cereus MTCC 619 after 24 hrs by disc diffusion technique
Assay type: functional
Settings: not given
Method in brief: (§2)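 Disc diffusion on Mueller–Hinton agar poured 5 mm deep. The surface was swabbed with a 10⁵ CFU/mL […] suspension. Filter-paper discs 6.25 mm in diameter were soaked in compound in DMSO and placed on the agar. Plates were incubated 24 h at 37 ± 1 °C, and the inhibition zone was measured in mm. A DMSO disc served as blank.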

Q: `CC(C)N1CCN(c2nc(Nc3ccc(C#N)c(C(F)(F)F)c3)nc(Oc3ccnc4ccccc34)n2)CC1` was tested. Which “inhibition zone (IZ)” value did it give?
A: Its value is 22 mm.

System: Bacillus cereus
Test: Antibacterial activity against 10^5 CFU/mL Bacillus cereus MTCC 619 after 24 hrs by agar streak dilution method
Assay type: functional
Settings: MTCC 619, 24 h
Method in brief: as §1

Q: With `CC(C)N1CCN(c2nc(Nc3ccc(C#N)c(C(F)(F)F)c3)nc(Oc3ccnc4ccccc34)n2)CC1` as the molecule, how does the MIC read?
A: Its MIC is 50 µg/mL (≈ 93.5 µM).

System: Aspergillus fumigatus
Test: Antifungal activity against 10^5 CFU/mL Aspergillus fumigatus MTCC 343 after 48 hrs by agar streak dilution method
Assay type: functional
Settings: MTCC 343, 48 h
Method in brief: (§3)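 Agar streak dilution for fungi. Stock 100 µg/mL in DMSO; graded amounts were mixed into molten Sabouraud dextrose agar and poured at 4–5 mm depth. Serial dilutions ran over […]. About 10⁵ CFU/mL inoculum was applied, with incubation at 37 ± 1 °C for 48 h. MIC was read from the dilution series.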

Q: With `CC(C)N1CCN(c2nc(Nc3ccc(C#N)c(C(F)(F)F)c3)nc(Oc3ccnc4ccccc34)n2)CC1` as the molecule, how does the MIC read?
A: Its MIC is 100 µg/mL (≈ 187 µM).

System: Shigella flexneri
Test: Antibacterial activity against 10^5 CFU/mL Shigella flexneri MTCC 1457 after 24 hrs by disc diffusion technique
Assay type: functional
Settings: not given
Method in brief: as §2

Q: How did the “inhibition zone (IZ)” value turn out when `CC(C)N1CCN(c2nc(Nc3ccc(C#N)c(C(F)(F)F)c3)nc(Oc3ccnc4ccccc34)n2)CC1` was run?
A: The value was 21 mm.

System: Aspergillus fumigatus
Test: Antifungal activity against 10^5 CFU/mL Aspergillus fumigatus MTCC 343 after 48 hrs by disc diffusion technique
Assay type: functional
Settings: not given

Q: How did the “inhibition zone (IZ)” value turn out when `CC(C)N1CCN(c2nc(Nc3ccc(C#N)c(C(F)(F)F)c3)nc(Oc3ccnc4ccccc34)n2)CC1` was run?
A: The value was 17 mm.

System: Klebsiella pneumoniae
Test: Antibacterial activity against 10^5 CFU/mL Klebsiella pneumoniae MTCC 109 after 24 hrs by agar streak dilution method
Assay type: functional
Settings: MTCC 109, 24 h
Method in brief: as §1

Q: `CC(C)N1CCN(c2nc(Nc3ccc(C#N)c(C(F)(F)F)c3)nc(Oc3ccnc4ccccc34)n2)CC1` was tested. Which MIC did it give?
A: Its MIC is 100 µg/mL (≈ 187 µM).

System: Pseudomonas aeruginosa
Test: Antibacterial activity against 10^5 CFU/mL Pseudomonas aeruginosa MTCC 741 after 24 hrs by disc diffusion technique
Assay type: functional
Settings: not given
Method in brief: as §2

Q: Which “inhibition zone (IZ)” value does the source give for `CC(C)N1CCN(c2nc(Nc3ccc(C#N)c(C(F)(F)F)c3)nc(Oc3ccnc4ccccc34)n2)CC1` here?
A: The value was 22 mm.

System: DU-145
Test: Cytotoxicity against […] human DU145 cells after 48 hrs by SRB assay
Assay type: functional
Settings: DU-145, 48 h
Method in brief: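 SRB assay in DU-145 cells grown in RPMI 1640 with 10% FBS and 2 mM L-glutamine. Cells were plated and held 24 h before addition of four 10-fold concentrations. After 48 h, cells were TCA-fixed, stained with 0.4% SRB and read at 540 nm. GI50, TGI and LC50 were derived against time-zero and control wells; each value is the mean of three experiments.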

Q: `CC(C)N1CCN(c2nc(Nc3ccc(C#N)c(C(F)(F)F)c3)nc(Oc3ccnc4ccccc34)n2)CC1` was tested. Which GI50 did it give?
A: Its GI50 is greater than 100 µM.

Q: And the LC50 (concentration giving 50% net cell kill relative to time zero)?
A: The LC50 (concentration giving 50% net cell kill relative to time zero) was greater than 100 µM.

Q: What about the TGI of the same molecule?
A: The TGI was greater than 100 µM.

System: Staphylococcus aureus
Test: Antibacterial activity against 10^5 CFU/mL Staphylococcus aureus MTCC 96 after 24 hrs by disc diffusion technique
Assay type: functional
Settings: not given
Method in brief: as §2

Q: How did the “inhibition zone (IZ)” value turn out when `CC(C)N1CCN(c2nc(Nc3ccc(C#N)c(C(F)(F)F)c3)nc(Oc3ccnc4ccccc34)n2)CC1` was run?
A: Its value is 23 mm.

System: Salmonella typhi
Test: Antibacterial activity against 10^5 CFU/mL Salmonella typhi MTCC 733 after 24 hrs by agar streak dilution method
Assay type: functional, Salmonella enterica subsp. enterica serovar Typhi
Settings: Salmonella enterica, MTCC 733, 24 h

Q: With `CC(C)N1CCN(c2nc(Nc3ccc(C#N)c(C(F)(F)F)c3)nc(Oc3ccnc4ccccc34)n2)CC1` as the molecule, how does the MIC read?
A: Its MIC is 100 µg/mL (≈ 187 µM).

System: Aspergillus clavatus
Test: Antifungal activity against 10^5 CFU/mL Aspergillus clavatus MTCC 1323 after 48 hrs by agar streak dilution method
Assay type: functional
Settings: MTCC 1323, 48 h
Method in brief: as §3

Q: Which MIC does the source give for `CC(C)N1CCN(c2nc(Nc3ccc(C#N)c(C(F)(F)F)c3)nc(Oc3ccnc4ccccc34)n2)CC1` here?
A: Its MIC is 100 µg/mL (≈ 187 µM).

System: Aspergillus niger
Test: Antifungal activity against 10^5 CFU/mL Aspergillus niger MTCC 282 after 48 hrs by agar streak dilution method
Assay type: functional
Settings: MTCC 282, 48 h
Method in brief: as §3

Q: How did the MIC turn out when `CC(C)N1CCN(c2nc(Nc3ccc(C#N)c(C(F)(F)F)c3)nc(Oc3ccnc4ccccc34)n2)CC1` was run?
A: Its MIC is 100 µg/mL (≈ 187 µM).

System: Aspergillus clavatus
Test: Antifungal activity against 10^5 CFU/mL Aspergillus clavatus MTCC 1323 after 48 hrs by disc diffusion technique
Assay type: functional
Settings: not given

Q: `CC(C)N1CCN(c2nc(Nc3ccc(C#N)c(C(F)(F)F)c3)nc(Oc3ccnc4ccccc34)n2)CC1` was tested. Which “inhibition zone (IZ)” value did it give?
A: Its value is 17 mm.

System: Salmonella typhi
Test: Antibacterial activity against 10^5 CFU/mL Salmonella typhi MTCC 733 after 24 hrs by disc diffusion technique
Assay type: functional, Salmonella enterica subsp. enterica serovar Typhi
Settings: not given
Method in brief: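 Disc diffusion. Mueller-Hinton agar autoclaved 120 °C 30 min, poured 5 mm deep. Surface swabbed with 10⁵ CFU/mL suspension […]. 6.25 mm filter-paper discs soaked in compound in DMSO; DMSO-only disc as blank. Incubated 37 ± 1 °C, 24 h for bacteria or 48 h for fungi. Ciprofloxacin and ketoconazole discs as reference drugs. Inhibition zone measured in mm.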

Q: How did the “inhibition zone (IZ)” value turn out when `CC(C)N1CCN(c2nc(Nc3ccc(C#N)c(C(F)(F)F)c3)nc(Oc3ccnc4ccccc34)n2)CC1` was run?
A: The value was 21 mm.

System: Klebsiella pneumoniae
Test: Antibacterial activity against 10^5 CFU/mL Klebsiella pneumoniae MTCC 109 after 24 hrs by disc diffusion technique
Assay type: functional
Settings: not given
Method in brief: as §2

Q: With `CC(C)N1CCN(c2nc(Nc3ccc(C#N)c(C(F)(F)F)c3)nc(Oc3ccnc4ccccc34)n2)CC1` as the molecule, how does the “inhibition zone (IZ)” value read?
A: The value was 21 mm.

System: Aspergillus niger
Test: Antifungal activity against 10^5 CFU/mL Aspergillus niger MTCC 282 after 48 hrs by disc diffusion technique
Assay type: functional
Settings: not given

Q: How did the “inhibition zone (IZ)” value turn out when `CC(C)N1CCN(c2nc(Nc3ccc(C#N)c(C(F)(F)F)c3)nc(Oc3ccnc4ccccc34)n2)CC1` was run?
A: The value was less than 10 mm.

System: Candida albicans
Test: Antifungal activity against 10^5 CFU/mL Candida albicans MTCC 183 after 48 hrs by agar streak dilution method
Assay type: functional
Settings: MTCC 183, 48 h
Method in brief: as §3

Q: `CC(C)N1CCN(c2nc(Nc3ccc(C#N)c(C(F)(F)F)c3)nc(Oc3ccnc4ccccc34)n2)CC1` was tested. Which MIC did it give?
A: The MIC was 100 µg/mL (≈ 187 µM).

System: Shigella flexneri
Test: Antibacterial activity against 10^5 CFU/mL Shigella flexneri MTCC 1457 after 24 hrs by agar streak dilution method
Assay type: functional
Settings: MTCC 1457, 24 h
Method in brief: as §1

Q: `CC(C)N1CCN(c2nc(Nc3ccc(C#N)c(C(F)(F)F)c3)nc(Oc3ccnc4ccccc34)n2)CC1` was tested. Which MIC did it give?
A: Its MIC is 50 µg/mL (≈ 93.5 µM).

System: Escherichia coli
Test: Antibacterial activity against 10^5 CFU/mL Escherichia coli MTCC 739 after 24 hrs by disc diffusion technique
Assay type: functional
Settings: not given
Method in brief: as §2

Q: For `CC(C)N1CCN(c2nc(Nc3ccc(C#N)c(C(F)(F)F)c3)nc(Oc3ccnc4ccccc34)n2)CC1`, which “inhibition zone (IZ)” value is on record?
A: The value was 22 mm.

System: Staphylococcus aureus
Test: Antibacterial activity against 10^5 CFU/mL Staphylococcus aureus MTCC 96 after 24 hrs by agar streak dilution method
Assay type: functional
Settings: MTCC 96, 24 h
Method in brief: as §1

Q: `CC(C)N1CCN(c2nc(Nc3ccc(C#N)c(C(F)(F)F)c3)nc(Oc3ccnc4ccccc34)n2)CC1` was tested. Which MIC did it give?
A: Its MIC is 50 µg/mL (≈ 93.5 µM).

System: Proteus vulgaris
Test: Antibacterial activity against 10^5 CFU/mL Proteus vulgaris MTCC 1771 after 24 hrs by disc diffusion technique
Assay type: functional
Settings: not given
Method in brief: as §2

Q: Which “inhibition zone (IZ)” value does the source give for `CC(C)N1CCN(c2nc(Nc3ccc(C#N)c(C(F)(F)F)c3)nc(Oc3ccnc4ccccc34)n2)CC1` here?
A: Its value is 21 mm.
